One test relates to metallo-β-lactamase VIM-2 (Pseudomonas aeruginosa). Briefly: Inhibition of VIM-2 (unknown origin) expressed in Escherichia coli BL21(DE3) assessed as substrate hydrolysis at 100 uM by UV-Vis spectrophotometric analysis relative to control.
Conditions: not given
Metallo-beta-lactamase type 2, sequence (C7C422 whole entry): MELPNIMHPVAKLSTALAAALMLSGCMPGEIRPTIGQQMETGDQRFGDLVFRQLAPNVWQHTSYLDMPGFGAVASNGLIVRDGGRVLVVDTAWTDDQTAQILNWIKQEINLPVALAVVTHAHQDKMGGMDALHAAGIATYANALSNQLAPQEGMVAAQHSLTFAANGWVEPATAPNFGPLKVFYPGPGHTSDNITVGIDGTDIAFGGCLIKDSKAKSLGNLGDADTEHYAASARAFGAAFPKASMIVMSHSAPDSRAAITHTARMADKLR
As for `O=C(O)Cc1ccccc1Cn1c(-c2ccccc2)n[nH]c1=S`, the inhibition turned out to be 50%.
Same read-out and setting: next, `S=c1[nH]nc(Cc2ccccc2)n1CCCc1ccccc1`: less than 30%; `Cc1ccccc1-c1n[nH]c(=S)n1CCc1ccc(OCc2ccccc2)cc1`: less than 30%; `S=c1[nH]nc(-c2ccccc2)n1[C@@H]1C[C@H]1c1ccccc1`: 30%.
`O=C1OC(Cn2c(-c3ccccc3-c3ccccc3)n[nH]c2=S)c2ccccc21` (stereo not drawn): the inhibition was less than 30%.
Same read-out and setting: next, `S=c1[nH]nc(Cc2ccccc2)n1Cc1ccccc1`: less than 30%.

A further test concerns the target Metallo-beta-lactamase type 2 (Bacteria) (UniProt C7C422). Briefly: Inhibition of NDM1 (unknown origin) expressed in Escherichia coli BL21(DE3) assessed as substrate hydrolysis at 100 uM by UV-Vis spectrophotometric analysis relative to control.
Conditions: not given
The essentials:
(§1)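 Single-point screen at 100 or 200 µM inhibitor against purified MBL (1–70 nM) with 150 µM imipenem or meropenem reporter substrate, 50 mM HEPES pH 7.5, 30 °C. Initial hydrolysis rate read by absorbance at 300 nm and compared with the uninhibited reaction. Triplicate.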
As for `S=c1[nH]nc(-c2ccccc2)n1CCCCc1ccccc1`, the inhibition was determined as 55%.
The same measure, in the same setting: then `O=C(O)Cc1ccccc1Cn1c(-c2ccccc2)n[nH]c1=S`, with less than 30%; and `O=C(O)c1ccc(Cn2c(-c3ccccc3)n[nH]c2=S)cc1`, with less than 30%.
Still for that read-out and setting: then `S=c1[nH]nc(Cc2ccccc2)n1CCCc1ccccc1`, with less than 30%; and `S=c1[nH]nc(-c2ccccc2)n1CCc1c[nH]c2ccccc12`, with less than 30%.
In the case of `Cc1ccccc1-c1n[nH]c(=S)n1CCc1ccc(OCc2ccccc2)cc1`, the inhibition was less than 30%.
In the case of `COc1ccc(O)c(-c2n[nH]c(=S)n2Cc2ccccc2)c1`, the inhibition was less than 30%.
On the same count and under the same terms, next, `O=C1OC(Cn2c(-c3ccccc3-c3ccccc3)n[nH]c2=S)c2ccccc21` (stereo not drawn): less than 30%; `S=c1[nH]nc(Cc2ccccc2)n1Cc1ccccc1`: less than 30%.

For a further test, the system named is Klebsiella pneumoniae. In words: Antimicrobial synergistic activity against blaVIM-1-producing multidrug-resistant Klebsiella pneumoniae 7023 clinical isolate assessed as meropenem MIC at 32 ug/ml by CLSI based broth microdilution method (reference value: 16 ug/ml). It counts as functional. The conditions noted are these: dose 32 µg/ml.
Take `S=c1[nH]nc(-c2ccccc2)n1CCCCc1ccccc1`: the MIC amounted to 2 µg/mL.
The same measure, in the same setting: then `O=C(O)c1ccc(Cn2c(-c3ccccc3)n[nH]c2=S)cc1`, with 4 µg/mL.
Still for that read-out and setting: then `COc1ccc(O)c(-c2n[nH]c(=S)n2Cc2ccccc2)c1`, with 2 µg/mL.

The next test deals with Beta-lactamase VIM-1 (Bacteria) (UniProt Q8GDC1). Briefly: Inhibition of VIM-1 (unknown origin) expressed in Escherichia coli BL21(DE3) assessed as substrate hydrolysis at 100 uM by UV-Vis spectrophotometric analysis relative to control.
Conditions: not given
Put shortly: as §1
In the case of `O=C(O)Cc1ccccc1Cn1c(-c2ccccc2)n[nH]c1=S`, the inhibition was less than 30%.
As to `S=c1[nH]nc(Cc2ccccc2)n1CCCc1ccccc1`, the inhibition amounted to 30%.
In the case of `S=c1[nH]nc(-c2ccccc2)n1CCc1c[nH]c2ccccc12`, the inhibition is 50%.
Same read-out and setting: next, `Cc1ccccc1-c1n[nH]c(=S)n1CCc1ccc(OCc2ccccc2)cc1`: 47%; `O=C1OC(Cn2c(-c3ccccc3-c3ccccc3)n[nH]c2=S)c2ccccc21` (stereo not drawn): 30%.

The subject of another test is Escherichia coli. In words: Synergistic antimicrobial activity against blaNDM-1-producing multidrug-resistant Escherichia coli SI-004M clinical isolate assessed as meropenem MIC at 32 ug/ml by CLSI based microdilution method (reference value: 64 ug/ml). As to conditions: dose 32 µg/ml. Format: functional.
Regarding `S=c1[nH]nc(-c2ccccc2)n1CCCCc1ccccc1`, the MIC amounted to 64 µg/mL.
In the case of `O=C(O)c1ccc(Cn2c(-c3ccccc3)n[nH]c2=S)cc1`, the MIC was 64 µg/mL.
In the case of `COc1ccc(O)c(-c2n[nH]c(=S)n2Cc2ccccc2)c1`, the MIC was determined as 32 µg/mL.

Test system in another test: not listed separately
Briefly: Binding affinity to VIM-4 (unknown origin) expressed in Escherichia coli BL21(DE3) assessed as inhibition constant by measuring rate of substrate hydrolysis by UV-Vis spectrophotometric analysis.
Conditions: not given
The essentials: (§2)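 Purified MBL (1–70 nM) with 150 µM imipenem or meropenem as reporter substrate, 50 mM HEPES pH 7.5, 30 °C. Hydrolysis followed by absorbance at 300 nm without and with inhibitor (0.5 µM–1 mM). Ki from the slope of v0/vi vs [I] under a competitive model, or from Dixon plots varying inhibitor and substrate. […] Triplicate, mean ± SD.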
As to `S=c1[nH]nc(-c2ccccc2)n1CCCCc1ccccc1`, the Ki was found to be 430 nM.
Still for that read-out and setting: then `O=C(O)c1ccc(Cn2c(-c3ccccc3)n[nH]c2=S)cc1`, with 1100 nM.
For the compound `COc1ccc(O)c(-c2n[nH]c(=S)n2Cc2ccccc2)c1`, the Ki came to 1800 nM.

The next test has as its system metallo-β-lactamase VIM-4 (Pseudomonas aeruginosa). Briefly: Inhibition of VIM-4 (unknown origin) expressed in Escherichia coli BL21(DE3) assessed as substrate hydrolysis at 200 uM by UV-Vis spectrophotometric analysis relative to control.
Conditions: not given
On to `S=c1[nH]nc(-c2ccccc2)n1CCc1c[nH]c2ccccc12`, for which the inhibition amounted to 50%.
Take `Cc1ccccc1-c1n[nH]c(=S)n1CCc1ccc(OCc2ccccc2)cc1`: the inhibition is less than 50%.
`S=c1[nH]nc(-c2ccccc2)n1[C@@H]1C[C@H]1c1ccccc1`: the inhibition is less than 50%.

The target in another test is Metallo-beta-lactamase type 2 (Bacteria, UniProt C7C422). In words: Binding affinity to NDM1 (unknown origin) expressed in Escherichia coli BL21(DE3) assessed as inhibition constant by measuring rate of substrate hydrolysis by UV-Vis spectrophotometric analysis. As to conditions: read-out: Ki. Put shortly:
as §2
As for `S=c1[nH]nc(-c2ccccc2)n1[C@@H]1C[C@H]1c1ccccc1`, the inhibitory constant (Ki) was 15400 nM.

Test system in a further test: not listed separately
Briefly: Binding affinity to VIM-2 (unknown origin) expressed in Escherichia coli BL21(DE3) assessed as inhibition constant by measuring rate of substrate hydrolysis by UV-Vis spectrophotometric analysis.
Conditions: not given
Put shortly:
as §2
As for `S=c1[nH]nc(-c2ccccc2)n1CCCCc1ccccc1`, the Ki was 230 nM.
Consider `O=C(O)c1ccc(Cn2c(-c3ccccc3)n[nH]c2=S)cc1`, for which the inhibition constant Ki was found to be 2700 nM.
Same read-out and setting: then `COc1ccc(O)c(-c2n[nH]c(=S)n2Cc2ccccc2)c1`, with 4000 nM.

The subject of a further test is metallo-β-lactamase VIM-2 (Pseudomonas aeruginosa). Briefly: Inhibition of VIM-2 (unknown origin) expressed in Escherichia coli BL21(DE3) assessed as substrate hydrolysis at 200 uM by UV-Vis spectrophotometric analysis relative to control.
Conditions: not given
`S=c1[nH]nc(-c2ccccc2)n1CCc1c[nH]c2ccccc12`: the inhibition was found to be 50%.
On to `Cc1ccccc1-c1n[nH]c(=S)n1CCc1ccc(OCc2ccccc2)cc1`, for which the inhibition was less than 50%.
Same read-out and setting: next, `O=C1OC(Cn2c(-c3ccccc3-c3ccccc3)n[nH]c2=S)c2ccccc21` (stereo not drawn): less than 50%.

For the next test, the target named is Metallo-beta-lactamase type 2 (Bacteria) (UniProt C7C422). Briefly: Inhibition of NDM1 (unknown origin) expressed in Escherichia coli BL21(DE3) assessed as substrate hydrolysis at 200 uM by UV-Vis spectrophotometric analysis relative to control.
Metallo-beta-lactamase type 2 (Bacteria), sequence (C7C422 whole entry): as above
Conditions: not given
Put shortly:
as §1
Regarding `S=c1[nH]nc(-c2ccccc2)n1CCc1c[nH]c2ccccc12`, the inhibition is less than 50%.
With `Cc1ccccc1-c1n[nH]c(=S)n1CCc1ccc(OCc2ccccc2)cc1`, the inhibition is less than 50%.
As for `O=C1OC(Cn2c(-c3ccccc3-c3ccccc3)n[nH]c2=S)c2ccccc21` (stereo not drawn), the inhibition was less than 50%.

The subject of another test is Klebsiella pneumoniae. Briefly: Antimicrobial synergistic activity against blaVIM-4-producing multidrug-resistant Klebsiella pneumoniae VA416/02 clinical isolate assessed as meropenem MIC at 32 ug/ml by CLSI based broth microdilution method (reference value: 16 ug/ml). Format: functional. As to conditions: dose 32 µg/ml.
In the case of `S=c1[nH]nc(-c2ccccc2)n1CCCCc1ccccc1`, the minimal inhibitory concentration (MIC) amounted to 4 µg/mL.
Consider `O=C(O)c1ccc(Cn2c(-c3ccccc3)n[nH]c2=S)cc1`, for which the MIC worked out at 2 µg/mL.
On to `COc1ccc(O)c(-c2n[nH]c(=S)n2Cc2ccccc2)c1`, for which the MIC turned out to be 2 µg/mL.

For the next test, the system named is metallo-β-lactamase IMP-1 (Pseudomonas aeruginosa). Briefly: Inhibition of IMP1 (unknown origin) expressed in Escherichia coli BL21(DE3) assessed as substrate hydrolysis at 100 uM by UV-Vis spectrophotometric analysis relative to control.
Conditions: not given
On to `S=c1[nH]nc(-c2ccccc2)n1CCCCc1ccccc1`, for which the inhibition is less than 30%.
The same measure, in the same setting: next, `O=C(O)Cc1ccccc1Cn1c(-c2ccccc2)n[nH]c1=S`: less than 30%; `O=C(O)c1ccc(Cn2c(-c3ccccc3)n[nH]c2=S)cc1`: less than 30%.
`S=c1[nH]nc(Cc2ccccc2)n1CCCc1ccccc1`: the inhibition amounted to 63%.
For `S=c1[nH]nc(-c2ccccc2)n1CCc1c[nH]c2ccccc12`, the inhibition is less than 30%.
Same read-out and setting: then `Cc1ccccc1-c1n[nH]c(=S)n1CCc1ccc(OCc2ccccc2)cc1`, with less than 30%; and `COc1ccc(O)c(-c2n[nH]c(=S)n2Cc2ccccc2)c1`, with less than 30%; and `O=C1OC(Cn2c(-c3ccccc3-c3ccccc3)n[nH]c2=S)c2ccccc21` (stereo not drawn), with 54%.
Same read-out and setting: then `S=c1[nH]nc(Cc2ccccc2)n1Cc1ccccc1`, with 57%.

Another test deals with Beta-lactamase VIM-1 (Bacteria, UniProt Q8GDC1). In words: Binding affinity to VIM-1 (unknown origin) expressed in Escherichia coli BL21(DE3) assessed as inhibition constant by measuring rate of substrate hydrolysis by UV-Vis spectrophotometric analysis.
Conditions: not given
Put shortly: as §2
For the compound `S=c1[nH]nc(-c2ccccc2)n1CCCCc1ccccc1`, the Ki amounted to 1200 nM.
Regarding `O=C(O)c1ccc(Cn2c(-c3ccccc3)n[nH]c2=S)cc1`, the Ki came to 3600 nM.
Still for that read-out and setting: then `S=c1[nH]nc(-c2ccccc2)n1[C@@H]1C[C@H]1c1ccccc1`, with 3100 nM; and `COc1ccc(O)c(-c2n[nH]c(=S)n2Cc2ccccc2)c1`, with 590 nM.
Still for that read-out and setting: next, `S=c1[nH]nc(Cc2ccccc2)n1Cc1ccccc1`: 23000 nM.

In another test the test system is metallo-β-lactamase VIM-4 (Pseudomonas aeruginosa). Briefly: Inhibition of VIM-4 (unknown origin) expressed in Escherichia coli BL21(DE3) assessed as substrate hydrolysis at 100 uM by UV-Vis spectrophotometric analysis relative to control.
Conditions: not given
For the compound `O=C(O)Cc1ccccc1Cn1c(-c2ccccc2)n[nH]c1=S`, the inhibition was less than 30%.
As for `S=c1[nH]nc(Cc2ccccc2)n1CCCc1ccccc1`, the inhibition was less than 30%.
Still for that read-out and setting: then `Cc1ccccc1-c1n[nH]c(=S)n1CCc1ccc(OCc2ccccc2)cc1`, with less than 30%; and `S=c1[nH]nc(-c2ccccc2)n1[C@@H]1C[C@H]1c1ccccc1`, with less than 30%.
Take `O=C1OC(Cn2c(-c3ccccc3-c3ccccc3)n[nH]c2=S)c2ccccc21` (stereo not drawn): the inhibition was determined as 34%.
Same read-out and setting: then `S=c1[nH]nc(Cc2ccccc2)n1Cc1ccccc1`, with less than 30%.

A further test concerns metallo-β-lactamase IMP-1 (Pseudomonas aeruginosa). Briefly: Inhibition of IMP1 (unknown origin) expressed in Escherichia coli BL21(DE3) assessed as substrate hydrolysis at 200 uM by UV-Vis spectrophotometric analysis relative to control.
Conditions: not given
On to `S=c1[nH]nc(-c2ccccc2)n1CCc1c[nH]c2ccccc12`, for which the inhibition is less than 50%.
Still for that read-out and setting: then `Cc1ccccc1-c1n[nH]c(=S)n1CCc1ccc(OCc2ccccc2)cc1`, with less than 50%.

The next test concerns metallo-β-lactamase L1 (Stenotrophomonas maltophilia). In words: Inhibition of L1 (unknown origin) expressed in Escherichia coli BL21(DE3) assessed as substrate hydrolysis at 100 uM by UV-Vis spectrophotometric analysis relative to control.
Conditions: not given
Take `S=c1[nH]nc(-c2ccccc2)n1CCCCc1ccccc1`: the inhibition is 50%.
The same measure, in the same setting: next, `O=C(O)Cc1ccccc1Cn1c(-c2ccccc2)n[nH]c1=S`: less than 30%.
Turning to `O=C(O)c1ccc(Cn2c(-c3ccccc3)n[nH]c2=S)cc1`, the inhibition amounted to 45%.
Consider `S=c1[nH]nc(Cc2ccccc2)n1CCCc1ccccc1`, for which the inhibition came to 32%.
Consider `COc1ccc(O)c(-c2n[nH]c(=S)n2Cc2ccccc2)c1`, for which the inhibition was determined as 40%.
Still for that read-out and setting: then `S=c1[nH]nc(Cc2ccccc2)n1Cc1ccccc1`, with 40%.

These data come from ChEMBL document CHEMBL5325390, “1,2,4-Triazole-3-thione analogues with an arylakyl group at position 4 as metallo-β-lactamase inhibitors” (Bioorg Med Chem, 2022).
